Data as given in ChEMBL document CHEMBL2203241, “Natural product-derived antitumor compound phenethyl isothiocyanate inhibits mTORC1 activity via TSC2” (J Nat Prod, 2012).
Activity calls are given as the source filed them. No cut-off for these calls is given here.

Columns and labels:
[1] = test system: MCF7; assay: Inhibition of HIF1alpha RNA translation in human MCF7 cells at 10 ug/mL pretreated for 1 hr prior to metabolic labeling by SDS-PAGE analysis; type: functional, cell-based
Procedure, shortened: (§1)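 MCF7 cells held 1 h in DMEM without L-glutamine, cysteine and methionine, with 10% dialysed FCS and 2 mM glutamine. Then pretreated 1 h with compound, cycloheximide 10 μg/mL or DMSO, and labelled 2 h with [35S] amino acids (0.75 MBq/mL) plus CoCl2 100 μM. RIPA lysates immunoprecipitated overnight at 4 °C with anti-HIF1α or isotype IgG; SDS-PAGE, phosphorimaging. Three independent experiments.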

[2] = test system: MEF; assay: Inhibition of growth in TSC2-deficient MEF cells after 6 days; type: functional, cell-based; conditions: Mus musculus, 144 h
Procedure, shortened: (§2)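 Growth assay: p53−/−TSC2−/− and control MEFs plated at 1000 cells/well and treated next day with compound, DMSO or nothing. After 6 days relative cell number read by CellTiter 96 AQueous One, expressed as % of untreated. IC50 from curve fit; mean ± SD of three independent experiments.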

[3] = test system: MEF; assay: Inhibition of growth in wild type MEF cells after 6 days; type: functional, cell-based; conditions: Mus musculus, 144 h; procedure, shortened: as §2
[4] = test system: MCF7; assay: Increase in mTORC2 activity in human MCF7 cells induction of Akt phosphorylation at serine 473 after 4 hrs by immunoblotting analysis; type: cell-based
Procedure, shortened: (§3)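 MCF7 cells given 20 μM compound or DMSO for up to 4 h. Immunoblots for phospho-AKT T308, phospho-AKT S473, total AKT and β-actin. Phospho signals normalised to total AKT; total AKT normalised to β-actin. Mean ± SD of three independent experiments; repeated measures ANOVA with Tukey's test.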

[5] = test system: MEF; assay: Increase in mTORC2 activity in p53-/-TSC2-/- MEF cells assessed as […] in NDRG1 phosphorylation at threonine 346 after 3 hrs by immunoblotting analysis; type: cell-based; conditions: Mus musculus
Procedure, shortened: (§4)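 p53−/−TSC2+/+ and p53−/−TSC2−/− MEFs in standard serum-containing medium exposed to compound, DMSO (matched to 20 μM) or nothing for 3 h. Immunoblots probed for phospho-AKT S473, total AKT, phospho-NDRG1 T346 and total NDRG1, with HSC70 as loading control.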

[6] = test system: MEF; assay: Increase in mTORC2 activity in p53-/-TSC2-/- MEF cells assessed as […] of Akt phosphorylation at serine 473 after 3 hrs by immunoblotting analysis; type: cell-based; conditions: Mus musculus; procedure, shortened: as §4
[7] = test system: MEF; assay: Effect on mTORC2 in p53-/-TSC2+/+ MEF cells assessed as as NDRG1 phosphorylation at threonine 346 after 3 hrs by immunoblotting analysis; type: cell-based; conditions: Mus musculus; procedure, shortened: as §4
[8] = test system: MEF; assay: Effect on mTORC2 in p53-/-TSC2+/+ MEF cells assessed as Akt phosphorylation at serine 473 after 3 hrs by immunoblotting analysis; type: cell-based; conditions: Mus musculus; procedure, shortened: as §4
[9] = test system: MEF; assay: Inhibition of mTORC1 in p53-/-TSC2-/- MEF cells assessed as reduction of p70S6K phosphorylation at threonine 389 after 3 hrs by immunoblotting analysis; type: cell-based; conditions: Mus musculus
Procedure, shortened: (§5)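 p53−/−TSC2+/+ and p53−/−TSC2−/− MEFs in standard serum-containing medium exposed to a concentration series, DMSO (matched to 20 μM) or nothing for 3 h. Immunoblots for phospho-p70 S6K T389, total p70 S6K and β-actin. Mean ± SD of three independent experiments; ANOVA with Tukey's test within each line, t test between lines.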

[10] = test system: MEF; assay: Inhibition of mTORC1 in p53-/-TSC2+/+ MEF cells assessed as reduction of p70S6K phosphorylation at threonine 389 after 3 hrs by immunoblotting analysis; type: cell-based; conditions: Mus musculus; procedure, shortened: as §5
[11] = molecular target: AMP-activated protein kinase, AMPK (Homo sapiens) (UniProt P54646+O43741+P54619+Q9UGJ0+Q9Y478+Q13131+Q9UGI9); assay: Induction of AMPK phosphorylation at threonine 172 in human MCF7 cells after 3 hrs by immunoblotting analysis; type: cell-based
[12] = molecular target: Mitogen-activated protein kinase; ERK1/ERK2 (Homo sapiens) (UniProt P27361+P28482); assay: Induction of ERK1/2 phosphorylation at threonine 202/tyrosine 204 in human MCF7 cells after 3 hrs by immunoblotting analysis; type: cell-based
Mitogen-activated protein kinase; ERK1/ERK2 (Homo sapiens), sequence (P27361 whole entry, looked up): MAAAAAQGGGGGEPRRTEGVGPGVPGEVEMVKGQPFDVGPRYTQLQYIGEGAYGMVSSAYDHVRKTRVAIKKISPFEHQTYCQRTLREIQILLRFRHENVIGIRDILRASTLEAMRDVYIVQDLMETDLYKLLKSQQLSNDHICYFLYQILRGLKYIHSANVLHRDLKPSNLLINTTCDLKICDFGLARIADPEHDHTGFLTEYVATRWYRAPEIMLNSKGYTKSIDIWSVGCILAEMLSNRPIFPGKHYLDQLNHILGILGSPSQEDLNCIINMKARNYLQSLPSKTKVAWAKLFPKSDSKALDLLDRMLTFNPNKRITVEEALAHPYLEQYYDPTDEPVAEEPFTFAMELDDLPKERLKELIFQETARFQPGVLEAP
Mitogen-activated protein kinase; ERK1/ERK2 (Homo sapiens), sequence (P28482 whole entry, looked up): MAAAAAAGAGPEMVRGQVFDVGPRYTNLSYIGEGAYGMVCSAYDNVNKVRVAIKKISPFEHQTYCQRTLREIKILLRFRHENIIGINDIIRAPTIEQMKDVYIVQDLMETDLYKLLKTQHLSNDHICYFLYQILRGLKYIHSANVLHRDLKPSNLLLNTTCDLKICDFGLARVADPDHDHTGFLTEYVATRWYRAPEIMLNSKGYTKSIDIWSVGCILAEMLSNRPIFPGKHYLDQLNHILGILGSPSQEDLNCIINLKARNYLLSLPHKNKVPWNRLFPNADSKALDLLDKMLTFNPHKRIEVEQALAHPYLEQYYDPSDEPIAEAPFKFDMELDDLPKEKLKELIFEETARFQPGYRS

[13] = test system: MCF7; assay: Induction of Akt phosphorylation at threonine 308 in human MCF7 cells after 4 hrs by immunoblotting analysis relative to total Akt; type: cell-based; procedure, shortened: as §3
[14] = test system: MCF7; assay: Inhibition of Akt phosphorylation at threonine 308 in human MCF7 cells at 20 uM after 4 hrs by immunoblotting analysis; type: cell-based; procedure, shortened: as §3
[15] = test system: MEF; assay: Inhibition of mTORC1 in PTEN-/- MEF cells assessed as reduction of p70S6K phosphorylation after 3 hrs by immunoblotting analysis; type: cell-based; conditions: Mus musculus
Procedure, shortened: (§6)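 PTEN+/+ and PTEN−/− MEFs exposed to a concentration series, DMSO or nothing for 3 h. Immunoblots for phospho-p70 S6K T389, total p70 S6K and β-actin.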

[16] = test system: MEF; assay: Inhibition of mTORC1 in MEF cells assessed as reduction of p70S6K phosphorylation at threonine 389 at 2.5 to 5 uM after 3 hrs by immunoblotting analysis; type: cell-based; conditions: Mus musculus; procedure, shortened: as §6
[17] = test system: MEF; assay: Inhibition of mTORC1 in p53-/-TSC+/+ MEF cells assessed as reduction of p70S6K phosphorylation after 3 hrs by immunoblotting analysis; type: cell-based; conditions: Mus musculus; procedure, shortened: as §5
[18] = test system: MEF; assay: Inhibition of mTORC1 in PTEN+/+ MEF cells assessed as reduction of p70S6K phosphorylation after 3 hrs by immunoblotting analysis; type: cell-based; conditions: Mus musculus; procedure, shortened: as §6
[19] = molecular target: T1, mTORC1 (Homo sapiens) (UniProt P42345+Q8N122+Q9BVC4); assay: Inhibition of mTORC1 in human MCF7 cells assessed as reduction of p70S6K phosphorylation at 20 uM after 15 mins by immunoblotting analysis; type: cell-based
T1 sequence (Q8N122 whole entry, looked up, other chains not shown): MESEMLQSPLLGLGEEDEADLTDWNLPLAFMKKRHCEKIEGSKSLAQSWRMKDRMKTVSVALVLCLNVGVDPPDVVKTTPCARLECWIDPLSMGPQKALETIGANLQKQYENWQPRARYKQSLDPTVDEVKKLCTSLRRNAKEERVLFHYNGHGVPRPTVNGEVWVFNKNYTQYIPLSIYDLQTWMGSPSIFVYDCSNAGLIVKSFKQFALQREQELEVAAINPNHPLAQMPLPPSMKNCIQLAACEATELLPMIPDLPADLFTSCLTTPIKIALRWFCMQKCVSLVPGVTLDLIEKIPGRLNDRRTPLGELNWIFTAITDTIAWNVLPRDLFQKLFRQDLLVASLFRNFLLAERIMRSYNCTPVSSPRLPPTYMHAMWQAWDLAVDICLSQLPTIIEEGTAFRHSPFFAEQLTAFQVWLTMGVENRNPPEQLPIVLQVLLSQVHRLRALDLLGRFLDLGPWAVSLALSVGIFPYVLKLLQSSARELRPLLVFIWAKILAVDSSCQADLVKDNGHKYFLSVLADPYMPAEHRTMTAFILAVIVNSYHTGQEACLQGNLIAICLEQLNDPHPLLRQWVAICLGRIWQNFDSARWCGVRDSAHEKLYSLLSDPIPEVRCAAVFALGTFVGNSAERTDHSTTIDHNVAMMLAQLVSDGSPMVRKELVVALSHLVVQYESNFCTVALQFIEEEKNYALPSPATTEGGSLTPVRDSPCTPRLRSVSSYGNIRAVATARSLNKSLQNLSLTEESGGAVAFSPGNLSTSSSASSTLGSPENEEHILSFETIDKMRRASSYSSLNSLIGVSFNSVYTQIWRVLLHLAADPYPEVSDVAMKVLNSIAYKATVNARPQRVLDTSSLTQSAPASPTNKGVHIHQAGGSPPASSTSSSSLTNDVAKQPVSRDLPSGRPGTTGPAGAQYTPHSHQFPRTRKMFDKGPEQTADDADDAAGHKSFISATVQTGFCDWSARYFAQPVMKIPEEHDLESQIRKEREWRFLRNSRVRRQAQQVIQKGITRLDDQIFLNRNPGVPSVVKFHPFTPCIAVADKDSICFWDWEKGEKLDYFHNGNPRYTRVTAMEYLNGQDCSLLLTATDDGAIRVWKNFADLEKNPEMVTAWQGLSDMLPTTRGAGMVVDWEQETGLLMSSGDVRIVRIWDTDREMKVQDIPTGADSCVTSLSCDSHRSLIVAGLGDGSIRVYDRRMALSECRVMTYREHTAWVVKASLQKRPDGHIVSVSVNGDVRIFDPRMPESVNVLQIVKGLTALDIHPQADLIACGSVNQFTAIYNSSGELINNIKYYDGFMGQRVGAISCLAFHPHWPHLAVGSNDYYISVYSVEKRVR
T1 sequence (Q9BVC4 whole entry, looked up, other chains not shown): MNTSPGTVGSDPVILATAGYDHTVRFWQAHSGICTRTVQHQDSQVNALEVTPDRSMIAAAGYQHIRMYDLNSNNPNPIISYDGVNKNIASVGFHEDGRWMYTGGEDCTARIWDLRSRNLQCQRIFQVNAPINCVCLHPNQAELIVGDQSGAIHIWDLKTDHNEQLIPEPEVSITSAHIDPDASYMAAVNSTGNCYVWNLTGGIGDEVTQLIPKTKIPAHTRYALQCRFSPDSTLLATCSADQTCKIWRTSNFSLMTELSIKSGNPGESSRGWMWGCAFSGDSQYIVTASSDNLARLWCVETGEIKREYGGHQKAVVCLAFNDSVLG
Procedure, shortened: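 MCF7 cells exposed to 20 μM compound or DMSO over a time course; p70 S6K phosphorylation read by immunoblotting.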

[20] = molecular target: T1, mTORC1 (Homo sapiens); assay: Inhibition of mTORC1 in human MCF7 cells assessed as reduction of 4E-BP1 phosphorylation after 3 hrs by immunoblotting analysis; type: cell-based
Procedure, shortened: (§7)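 MCF7 cells exposed to a concentration series, DMSO or nothing for 3 h, then immunoblotted. Repeated measures ANOVA with Tukey's test.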

[21] = molecular target: T1, mTORC1 (Homo sapiens); assay: Inhibition of mTORC1 in human MCF7 cells assessed as reduction of p70S6K phosphorylation at threonine 389 after 3 hrs by immunoblotting analysis; type: cell-based; procedure, shortened: as §7
[22] = molecular target: T2, Hypoxia inducible factors; HIF-1-alpha, HIF-2-alpha (Homo sapiens, UniProt Q16665+Q99814); assay: Inhibition of Serine/threonine-protein kinase mTOR complex 1-mediated HIF1alpha RNA translation in human MCF7 cells at 20 uM pretreated for 1 hr prior to metabolic labeling by SDS-PAGE analysis; type: cell-based; procedure, shortened: as §1
[23] = molecular target: T2, Hypoxia inducible factors; HIF-1-alpha, HIF-2-alpha; assay: Inhibition of Serine/threonine-protein kinase mTOR complex 1-mediated HIF1alpha RNA translation in human MCF7 cells pretreated for 1 hr prior to metabolic labeling by SDS-PAGE analysis; type: cell-based; procedure, shortened: as §1

In the case of C[C@@H]1C[C@@H]([C@H](O)CC2CC(=O)NC(=O)C2)C(=O)[C@@H](C)C1, the inhibition [1] is reported as “Active”.
S=C=NCCc1ccccc1 [PHENETHYLISOTHIOCYANATE] was tested, and the IC50 [2] was 8 µM, the IC50 [3] was 4.7 µM and the Activity [4] was “Active”. For the same compound, the Activity [5] was “Active”, the Activity [6] was “Active” and the Activity [7] was “inactive”. For the same compound, the Activity [8] was “inactive”, the inhibition [9] was “inactive” and the inhibition [10] was “Active”. For the same compound, the Activity [11] was “inactive”, the Activity [12] was “Active” and the fold change (FC) [13] was 3. For the same compound, the inhibition [14] was “inactive”, the inhibition [15] was “Active” and the inhibition [16] was “Active”. The inhibition [17] was “Active”, the inhibition [18] was “Active” and the inhibition [19] was “Active”. The inhibition [20] was “Active”, the inhibition [21] was “Active” and the inhibition [22] was “Active”. It also gave an IC50 [23] of 7.5 µM.
